Measured values as given in ChEMBL document CHEMBL4513216, “Probing the Open Global Health Chemical Diversity Library for Multistage-Active Starting Points for Next-Generation Antimalarials” (ACS Infect Dis, 2020).

Experiment: Toxicity liver stage against HepG2, at 10uM
Assay type: cell-based
Parameters: test concentration 10 uM, cell line HepG2-A16-CD81EGFP
Conditions: human, HepG2-A16-CD81EGFP cells; read-out: INHIBITION
How it was run: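 Uninfected HepG2-A16-CD81EGFP cells, 3 × 10^3 per well, 1536-well, plated on prespotted compound at 10 μM final, parasite-free screening media added to match infected plates; puromycin 10 μM positive, DMSO 0.5% negative; run in parallel with 48 h PbLuc assay at 37 °C, 5% CO2; viability by CellTiter-Glo luminescence, normalized to controls.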

| SMILES | cytotoxicity at 10 µM |
| --- | --- |
| CC(=O)N1C[C@@H](F)[C@@H](OCc2nc3cc(C)c(C)cc3[nH]2)C1 | 1.77% |
| COCCOc1ncccc1-c1noc([C@@H]2CCCN2C2CCC2)n1 | -7.68% |
| COc1ccc(CN2C[C@H](O)C[C@H]2c2nc(-c3ccccc3)no2)cc1 | 0.223% |
| CCn1cnc2c(cnn2-c2cccc(C)c2C)c1=O | -17.9% |
| CCOCc1nn(C)c2c1CN(C(=O)c1ccno1)CC2 | 8.61% |
| COCCNC(=O)Cn1c(-c2cccc(F)c2)nc(C)c(CCO)c1=O | -2.37% |
| CC(=O)Nc1nc(-c2ccc(C)c(C)c2)c[nH]1 | -19.3% |
| O=c1cc(-c2ccc(F)cc2)nc2n1CCCCC2 | -1.91% |
| O=C(c1cnc2ccc(Cl)cc2c1NCc1ccco1)N1CCCCC1 | 4.38% |
| Cn1ccc2c(C(=O)N3CCC(C(N)=O)CC3)cccc21 | 2.92% |
| Cc1cnc2n(c1=O)CC(C(=O)Nc1cccc3cccnc13)CS2 (configuration not stated) | -19.6% |
| CC(C)NC(=O)c1ccc2c(c1)nc1n2CCN(c2ccccc2)C1 | -3.99% |
| CC(=O)N1CCN(c2ccc3ccc(C(=O)NC4CCCC4)cn23)CC1 | 8.15% |
| CCn1nnc2c1C(COC)CN(C(=O)Cc1cccs1)C2 (configuration not stated) | -15.5% |
| Cc1noc([C@H]2CC[C@@H]3[C@@H](CCN3S(C)(=O)=O)O2)n1 | -19.3% |
| CC(C(=O)O)n1nc(C(F)(F)F)c(Cl)c1C1CC1 (configuration not stated) | 2.01% |
| CNc1nnc(CCn2nc(C)c(Br)c2C)s1 | 2.83% |
| COc1c(C2CC(=O)Nc3[nH]ncc32)cc2c(c1OC)OCO2 (configuration not stated) | 3.66% |
| CC1(C(=O)N2CCOCC2)CN(CC2CCOCC2)CCO1 (configuration not stated) | 4.14% |
| Cc1cc2ccncc2n1CC1(O)CCN(C(=O)c2ccncc2)CC1 | 7.53% |
| CN1C[C@@H](C(=O)NCC(F)(F)F)[C@@]2(CCc3ccccc3C(=O)N2)C1 | 6.22% |
| Cc1csc2c(C3CCCN(C(=O)Cn4cncn4)C3)nc(C)n12 (configuration not stated) | 5.27% |
| CCCn1nccc1-c1nccnc1CC1CCN(C(C)=O)C1 (configuration not stated) | 1.34% |

| SMILES | cytotoxicity at 10 µM |
| --- | --- |
| CSCC[C@@H]1CN2CCC[C@H]2CN1Cc1coc2ccc(Cl)cc2c1=O | 0.11% |
| COc1ncc(CN2CCCC(c3[nH]ncc3S(C)(=O)=O)C2)cn1 (configuration not stated) | 7.24% |
| Cc1cnc(Nc2nccnc2C2CCN(C)CC2)s1 | 2.52% |
| Cn1cc(C2CCCN2C(=O)c2cnc(C3CC3)s2)cn1 (configuration not stated) | -2.05% |
| CCN(CCO)Cc1ccc(Br)c2cccnc12 | 1.95% |
| O=c1[nH]c(=O)n(CC(O)c2ccccc2Cl)cc1Cl (configuration not stated) | 9.71% |
| c1ccc(CCN2CCC(OCC3CCCCO3)CC2)nc1 (configuration not stated) | -4.9% |
| COC(=O)CNC(=O)CCc1cc(Br)cs1 | 0.624% |
| CCCC(=O)NC1CCCN(c2nc3ccccc3cc2CO)C1 (configuration not stated) | -44.5% |
| CN(CC(=O)N1CCCC(n2ccnc2)C1)c1cnccn1 (configuration not stated) | 1.41% |
| Cc1nnc(C(C)N2CCN(Cc3noc(C(C)(C)C)n3)CC2)o1 (configuration not stated) | -13.3% |
| CC1CN(C)CCN1C(=O)c1cccn1Cc1cccs1 (configuration not stated) | -14.1% |
| Cc1ccc(S(=O)(=O)N(C)CC(C)O)c(F)c1 (configuration not stated) | -11.4% |
| Cc1ccc(C(NC(=O)CN2CCc3c(ncn3C)C2)C2CC2)cc1 (configuration not stated) | -2.43% |
| Cc1ccc(N2CCCN(C(=O)CCCn3ccnc3C)CC2)nn1 | -3.83% |
| CCn1cnnc1CNC(=O)N(C)Cc1ccccc1OC | -7.32% |
| O=C(NCC(=O)N1CCCC1Cc1cccc(F)c1)C1CCCC1 (configuration not stated) | -18% |
| Cn1cc(C(=O)NCCC(=O)N2CCCCC2)c(-c2cccnc2)n1 | -5.93% |
| CC(CS(C)(=O)=O)N(C(=O)Nc1ccc(F)cc1F)C1CC1 (configuration not stated) | 4.08% |
| CCC1CN(C(=O)Cc2coc(-c3ccccc3)n2)CCO1 (configuration not stated) | 3.06% |
| CCOc1ncccc1NC(=O)c1ccc(C(C)=O)s1 | 2.99% |
| O=C(Nc1ccccc1OC1CCOC1)c1ccon1 (configuration not stated) | -0.238% |
| CCN1CCC(CNC(=O)c2cc(Cl)c[nH]2)CC1 | -9.4% |

| SMILES | cytotoxicity at 10 µM |
| --- | --- |
| CC(O)CN1CCC(CN(C)CCC(=O)NC2CCCC2)CC1 (configuration not stated) | -0.663% |
| CC(=O)N(Cc1noc(C)n1)C1CCN(CC(=O)N(C)C2CC2)C1 (configuration not stated) | -4.69% |
| CC(C)c1nsc(N2CCOCC2)n1 | -11% |
| CCOCCN1CCN(c2ccc(CN(C)C)cn2)CC1 | -4.11% |
| Cc1cc(CN(C)C(=O)C2CC(c3cccc(F)c3)=NO2)no1 (configuration not stated) | 5.91% |
| Cc1nn(C)c2ncc(CN3CCN(c4ncccn4)CC3)cc12 | -0.234% |
| Nc1nccnc1C(=O)N1CCN(CCOc2ccccc2)CC1 | 12.8% |
| c1cnn(CCNCCCOc2ccc3c(c2)OCO3)c1 | 7.61% |
| Clc1ccccc1-c1nnc(CSCCN2CCOCC2)o1 | 0.728% |
| CC(C)NC(=O)CN(C1CC1)C(C)C1CC1 (configuration not stated) | -1.6% |
| Cc1noc(CNc2c(N3CCCC3)cccc2N2CCCC2)n1 | 0.184% |
| CCCNC(=O)c1ccc(-c2ccco2)[nH]c1=O | -5.68% |
| Cn1cc(CCCNC(=O)NC2CCN(c3ccccc3)C2=O)cn1 (configuration not stated) | 6.75% |
| O=C(Cc1cn2ccsc2n1)N(Cc1ccco1)CC1CCCO1 (configuration not stated) | 7.07% |
| c1ccc2[nH]c(C3CCN(Cc4nnc(C5CC5)o4)CC3)nc2c1 | 0.152% |
| COc1ccc(-c2nc(CNC(C)Cn3cccn3)cs2)cc1 (configuration not stated) | 4.27% |
| O=C(NCc1nc[nH]n1)c1cc(COc2cccc(F)c2)[nH]n1 | -4.99% |
| O=C(c1ccc[nH]1)N1CCc2ccc(S(=O)(=O)N3CCOCC3)cc2C1 | 3.99% |
| Cc1nc(C)c(-c2nnc(SCC(=O)O)n2C(C)c2ccccc2)o1 (configuration not stated) | 4.64% |
| COc1ccccc1OC1CCN(C(=O)c2cnc(C)cc2C)CC1 | 4.36% |
| c1ccc(N2CCCC(c3nc(-c4cccnn4)no3)C2)nc1 (configuration not stated) | -3.42% |
| CC1(C)CN(C(=O)c2ccccc2-n2cncn2)CC1(C)O (configuration not stated) | -19.3% |
| CCc1cc(N2C[C@H](C3CC3)[C@@H](N)C2)nc(N2CCOCC2)n1 | -1.47% |

| SMILES | cytotoxicity at 10 µM |
| --- | --- |
| Cc1nc(CCN)cc(N2CCC(O)(c3ccccc3)C2)n1 (configuration not stated) | 2.03% |
| CN1C(=O)C2(CCCN(C(=O)c3cccnc3O)C2)c2ccccc21 (configuration not stated) | -5.21% |
| CCCc1nncn1-c1cc(OC)ccc1OC | 7.93% |
| CN(C)C(C(=O)N1CCN(S(N)(=O)=O)CC1)c1ccccc1F (configuration not stated) | 0.199% |
| CN(C)CC1(O)CCCN(C(=O)c2ccccc2-n2cccn2)C1 (configuration not stated) | -20.6% |
| Cc1cc(C)n(CC2(CNC(=O)C(c3ccccc3C)N(C)C)CC2)n1 (configuration not stated) | 1.79% |
| O=C(CN1CCOC1=O)N1CCc2nnc(-c3ccccc3)n2CC1 | -16.2% |
| CCn1nc(NC(=O)Cn2ccc(C(C)=O)n2)c2ccccc21 | 12.8% |
| CN1CC2(CCN(C(=O)c3ccc4nccnc4c3)CC2)CC1=O | -1.7% |
| CCc1ncc(C(=O)N2CCN(Cc3ncccc3C)CC2)cn1 | -4.68% |
| COc1cc(CN2CCN(CC3CC3)[C@@H]3CS(=O)(=O)C[C@@H]32)cc(OC)c1 | 1.41% |
| COc1nc2ccccc2cc1CN1CCC(CNS(C)(=O)=O)C1 (configuration not stated) | -2.7% |
| CS(=O)(=O)N(Cc1ccon1)c1ccc2c(c1)OCO2 | 1.06% |
| O=C1CCc2cc(S(=O)(=O)NCc3cc4n(n3)CCCNC4)ccc2N1 | -5.38% |
| CCC(NS(C)(=O)=O)c1ccccc1C (configuration not stated) | -43.2% |
| Cc1ccccc1CS(=O)(=O)NCCCN1CCCCC1 | 19.4% |
| Cc1nc(-c2ccccc2C)n(CC(=O)NC2CCCC2)n1 | 5.48% |
| COc1c(CNCc2ccc3c(c2)OCCO3)c(C(C)C)nn1C | -3.42% |
| CCN(CC1CCOC1)C(=O)c1cc(F)ccc1N1CCN(C)CC1 (configuration not stated) | -7.68% |
| Cc1cccc(NS(=O)(=O)c2cc3c(c(C(=O)O)c2)OCCO3)c1 | -3.44% |
| CC(C)n1ncc2cc(NC(=O)N3CCC(C(N)=O)C3)cnc21 (configuration not stated) | -1.85% |
| O=C(CC1CCCO1)N1CCCN(c2cccnn2)CC1 (configuration not stated) | -7.72% |
| O=C(NCCn1ccnc1)N1CCCC1c1cccs1 (configuration not stated) | -7.51% |

| SMILES | cytotoxicity at 10 µM |
| --- | --- |
| NC(=O)Cn1cc(NC(=O)N2CCN(c3ccc(F)cc3)CC2)cn1 | -12.9% |
| Cc1cc(CN2CCN(C(=O)NC(C)c3cccnc3)CC2)no1 (configuration not stated) | -11.8% |
| CCc1nc(C2CCCN2C(=O)c2cc3c(s2)CCC3)no1 (configuration not stated) | -5.86% |
| Cc1nc2n(n1)CC(NCC(=O)Nc1cc(C)on1)CC2 (configuration not stated) | -12.8% |
| O=C(CCc1nc(-c2ccccn2)no1)N1CCCC1c1ccsc1 (configuration not stated) | -14.6% |
| c1ccc(-n2ccc(CN3CCOC(Cn4cncn4)C3)n2)cc1 (configuration not stated) | 0.561% |
| CC(NC(=O)NCCCc1n[nH]c(N)c1C#N)c1ccc(Cl)cc1 (configuration not stated) | -12.5% |
| CCC(O)CN1CCN(C(=O)c2cccn2Cc2cccnc2)CC1 (configuration not stated) | -14.1% |
| Cc1cn2nc(N3CCN(Cc4cc(C)on4)CC3)sc2n1 | -12.1% |
| c1cnnc(N2CCCC2CNc2cnc3ccccc3n2)c1 (configuration not stated) | 1.53% |
| O=C(NCCCn1nc2ccccn2c1=O)Nc1ccccc1Cl | -22.3% |
| COc1ccc(C(=O)N2CCCCC2c2nccs2)c(OC)c1 (configuration not stated) | -10.7% |
| CC(C)Oc1ncccc1CNC(=O)c1cnccn1 | -10.2% |
| Cn1cc(CN2CCc3c(COCC4CC4)cncc3C2)cn1 | -6.33% |
| Cn1cc(CN2CCc3onc(COc4cccnc4)c3C2)cn1 | 4.78% |
| CN1CC(=O)N(c2cnn(C)c2)CC12CCN(Cc1cccs1)C2 (configuration not stated) | 3.48% |
| CC(C)N1CCO[C@H]2CN(C(=O)Cc3ccsc3)C[C@H]21 | 11.4% |
| O=C(NC[C@]12COC[C@H]1CN(Cc1nccs1)C2)c1ccsc1 | 4.09% |
| CC(C)N1CCC2(CC1)CC(NCc1ccccn1)c1ccccc1O2 (configuration not stated) | 0.806% |
| O=C(Nc1ccccc1)[C@H]1C[C@H]2CN(C(=O)Nc3ccccc3)C[C@@H]1O2 | 2.4% |
